This is an account of results in ChEMBL document CHEMBL1157826 (J Med Chem, 2010).

One series concerns BP3. Briefly: Induction of apoptosis in human BP3 cells after 1 to 2 days by FITC-conjugated annexin V and propidium iodide staining-based FACS analysis. It counts as functional, cell-based. In general terms: In flow cytometry, cells or beads pass a laser one at a time.
The subject of series [1] is MEF. Kind of series: Induction of apoptosis in MEF expressing wild type Bcl-2 protein at 30 uM after 24 hrs by FITC-conjugated annexin V and propidium iodide staining-based FACS analysis. The series is classed as functional, cell-based. The settings on record: Mus musculus. The method, boiled down:
(§1)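 Next day, compound was added at final 0, 2.5, 5.0, 7.5, 10 and 30 μM. The following day, floating and trypsinized adherent cells were pooled and stained with Annexin V-FITC/PI. Cells negative for both were scored viable by flow cytometry.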

Series [2] has as its system MEF. Kind of series: Induction of apoptosis in Bak/Bax double knockout MEF at 30 uM after 24 hrs by FITC-conjugated annexin V and propidium iodide staining-based FACS analysis. It counts as functional. The settings on record: Mus musculus. The gist of the method:
as §1

Series [3] concerns M2182. Briefly: Antitumor activity against Mcl-1 overexpressing human M2182 cells xenografted in BALB/c mouse assessed as reduction of tumor size at 25 mg/kg, ip administered 9 times every 2 days. The series is classed as functional, organism-based. More on the design: dose 25 mg/kg. The method, boiled down: (§2)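 Dosing started at visible tumors of ~75 mm3 (~5–6 days): i.p. every 2 days, nine injections in all, in ethanol/Cremophor EL/saline 10:10:80 (500 μL). Vehicle controls were used, with at least five mice per group. Tumors were followed by luciferin (150 mg/kg i.p.) bioluminescence imaging and excised at study end.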
On the technique in general: A xenograft is tissue or cells of one species grown in another, often human tumour cells in immunodeficient mice.

Series [4] concerns MEF. Kind of series: Induction of apoptosis in Bak/Bax double knockout MEF at […] after 24 hrs by FITC-conjugated annexin V and propidium iodide staining-based FACS analysis. It counts as functional, cell-based. The settings on record: Mus musculus. The method, boiled down:
as §1

The test system of series [5] is Mus musculus. Briefly: Toxicity in BALB/c mouse xenografted with Mcl-1 overexpressing human M2182 cells at 10 to 25 mg/mg, ip administered 9 times every 2 days. It counts as organism-based. The settings on record: in vivo, 48 h. The gist of the method: (§3)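 Athymic nude male mice bearing bilateral s.c. M2182-Luc tumors (~75 mm3) received i.p. doses every 2 days, nine injections in all, in ethanol/Cremophor EL/saline 10:10:80 (500 μL). At least five animals per group. Tolerability was judged by signs of toxicity over the course of treatment.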

Series [6] relates to M2182. Kind of series: Antitumor activity against Mcl-1 overexpressing human M2182 cells xenografted in BALB/c mouse assessed as reduction of tumor size at 10 mg/kg, ip administered 9 times every 2 days. It counts as functional, organism-based. Also noted: dose 10 mg/kg. The method, boiled down:
as §2

Series [7] deals with M2182. Kind of series: Antitumor activity against Mcl-1 overexpressing human M2182 cells xenografted in BALB/c mouse assessed as complete inhibition of tumor growth at 25 mg/kg, ip administered 9 times every 2 days. The series is classed as functional, organism-based. More on the design: dose 25 mg/kg. The gist of the method:
as §2

Series [8] concerns Mus musculus. Briefly: Toxicity in BALB/c mouse xenografted with Mcl-1 overexpressing human M2182 cells at 1 to 5 mg/mg, ip administered 9 times every 2 days. It counts as organism-based. As to conditions: in vivo, 48 h. The method, boiled down: as §3
Series [9] is described as follows: Chemical stability at 10 mmol/L after 80 days at 37 degC by LC/MS/MS analysis. It counts as physicochemical. As to conditions: 1920 h, 10000 µM.
Series [10] deals with Mus musculus. Kind of series: Reduction of Bcl-2 accumulation in human Bcl2 expressing B6 transgenic mouse assessed as reduction in spleen weight at 42 mg/kg, ip administered as single dose after 24 hrs. The settings on record: route intraperitoneal; for inhibition in vivo at 42 mg/kg: Mus musculus, B6, Spleen, ip, 24 h. It counts as functional. The method, boiled down:
(§4)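 Age- and sex-matched B6 transgenic mice (human BCL-2 minigene fused to the IgH locus/enhancer, not yet lymphomatous; two per compound) received a single i.p. dose in 500 μL ethanol/Cremophor EL/saline 10:10:80. Controls received vehicle alone. Mice were killed with Avertin 24 h later and spleens weighed. Shrinkage was expressed as percent reduction versus controls.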

Series [11] can be described thus: Chemical stability at 10 mmol/L after 80 days at 21 degC by LC/MS/MS analysis. It counts as physicochemical. As to conditions: 1920 h, 10000 µM.
Series [12] deals with Mus musculus. Kind of series: Reduction of Bcl-2 accumulation in human Bcl2 expressing B6 transgenic mouse assessed as induction of spleen shrinkage at 42 mg/kg, ip administered as single dose after 24 hrs. As to conditions: route intraperitoneal. The series is classed as functional. Also noted: scale not given: the % may be the effect or the level left. The gist of the method:
as §4

A short description of series [13]: Chemical stability at 10 mmol/L after 80 days at 42 degC by LC/MS/MS analysis. The series is classed as physicochemical. As to conditions: 1920 h, 10000 µM.
Series [14] in a line: Antitumor activity against Mcl-1 overexpressing human M2182 cells xenografted in BALB/c mouse assessed as inhibition of tumor growth at 3 mg/kg, ip administered 9 times every 2 days. The series is classed as functional. More on the design: scale not given: the % may be the effect or the level left. As to conditions: route intraperitoneal. The gist of the method: as §2
Series [15] in a line: Chemical stability at 10 mmol/L after 80 days at -20 degC by LC/MS/MS analysis. The series is classed as physicochemical. The settings on record: 1920 h, 10000 µM.
Another series has as its system Liver microsomes. Briefly: (§5) Metabolic stability in rat liver microsomes at 4 uM after 40 mins by LC/MS/MS analysis. It counts as ADME, Microsome. As to conditions: microsomes, 40 min, 4 µM. The gist of the method:
(§6)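 Test compounds were incubated in rat liver microsomal preparations for 40 min, and the fraction of compound remaining or degraded was reported.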

Series [16] relates to M2182. Kind of series: Antitumor activity against Mcl-1 overexpressing human M2182 cells xenografted in BALB/c mouse assessed as reduction of tumor size at 1 to 5 mg/kg, ip administered 9 times every 2 days. The series is classed as functional, organism-based. The gist of the method: as §2
The test system of series [17] is M2182. Briefly: Antitumor activity against Mcl-1 overexpressing human M2182 cells xenografted in BALB/c mouse assessed as complete inhibition of tumor growth at 5 mg/kg, ip administered 9 times every 2 days. The series is classed as functional, organism-based. More on the design: dose 5 mg/kg. The method, boiled down: as §2
A short description of series [18]: as §5. It counts as ADME, Microsome. As to conditions: liver microsomes, read-out: Stability. The gist of the method:
as §6

The next series has as its target Bcl-2-like protein 1 (Homo sapiens, UniProt Q07817). Briefly: Displacement of FITC-labeled Bak BH3 peptide from Bcl-XL after 30 mins by fluorescence polarization assay. For orientation: Fluorescence polarisation rises when a labelled molecule tumbles more slowly, as on binding a larger partner.

Active and inactive are the calls of the source. The rule behind the calls is not given here. Some results are limits rather than exact numbers.

Chain of Bcl-2-like protein 1 (Q07817 whole entry): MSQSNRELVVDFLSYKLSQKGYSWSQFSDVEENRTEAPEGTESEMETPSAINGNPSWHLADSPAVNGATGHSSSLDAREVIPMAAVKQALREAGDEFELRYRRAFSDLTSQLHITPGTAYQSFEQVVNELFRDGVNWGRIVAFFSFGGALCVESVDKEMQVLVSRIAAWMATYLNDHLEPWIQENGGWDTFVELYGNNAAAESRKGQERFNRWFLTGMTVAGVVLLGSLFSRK

`Cc1cc2c(C(=O)NC[C@@H](C)c3ccccc3)c(O)c(O)cc2c(O)c1-c1c(C)cc2c(C(=O)NC[C@@H](C)c3ccccc3)c(O)c(O)cc2c1O`: in the series with BP3, the Activity result is “Dose-dependent effect”. For the same compound, the outcome with MEF [1] and in the series with MEF [2] was Active.
As to `Cc1cc2c(C(=O)NC[C@H](C)c3ccccc3)c(O)c(O)cc2c(O)c1-c1c(C)cc2c(C(=O)NC[C@H](C)c3ccccc3)c(O)c(O)cc2c1O`, the Activity result with BP3 is “Dose-dependent effect”.
With `Cc1cc2c(C(=O)NCC(C)c3ccccc3)c(O)c(O)cc2c(O)c1-c1c(C)cc2c(C(=O)NCC(C)c3ccccc3)c(O)c(O)cc2c1O` (racemic), the result in the series on M2182 [3], with MEF [4] and in the series with M2182 [7] was Active. In the series on Mus musculus [5], the Activity result is listed as “Non-toxic”. In the series on M2182 [6], the outcome was inactive.
By inhibition in vivo is commonly meant the change of the read-out against control, counted positive when it falls. As to `Cc1cc2c(C(=O)NC[C@H](C)c3ccccc3)c(O)c(O)cc2c(O)c1-c1c(C)cc2c(C(=O)NC[C@H](C)c3ccccc3)c(O)c(O)cc2c1O` (single isomer, unassigned; atropisomer) [listing 1 of 2 here], the Activity entry was “Non-toxic” in the series with Mus musculus [8], 65% with Mus musculus [12] (42 mg/kg) and 40% in series [14]. The Stability result is given as “Stable” in series [9]; “Stable” in series [11]; “Stable” in series [13]; “Stable” in [15]; 41% in the series on Liver microsomes. For the same compound, the inhibition in vivo at 42 mg/kg in the series with Mus musculus [10] is greater than 30%.
With `Cc1cc2c(C(=O)NC[C@@H](C)c3ccccc3)c(O)c(O)cc2c(O)c1-c1c(C)cc2c(C(=O)NC[C@@H](C)c3ccccc3)c(O)c(O)cc2c1O` (single isomer, unassigned; atropisomer) [listing 1 of 2 here], the Stability entry in series [9] is “Stable”; in series [11] it was “Stable”; in [13] it was “Stable”; in [15], “Stable”; in the series with Liver microsomes, 42%. In addition, the inhibition in vivo at 42 mg/kg in the series on Mus musculus [10] was no more than 20%. Further, the Activity result in the series on Mus musculus [12] was “<=40%”.
Take `Cc1cc2c(C(=O)NC[C@@H](C)c3ccccc3)c(O)c(O)cc2c(O)c1-c1c(C)cc2c(C(=O)NC[C@@H](C)c3ccccc3)c(O)c(O)cc2c1O` (single isomer, unassigned; atropisomer) [listing 2 of 2 here]: the Activity entry in the series with BP3 was “Dose-dependent effect”.
As for `Cc1cc2c(C(=O)NC[C@H](C)c3ccccc3)c(O)c(O)cc2c(O)c1-c1c(C)cc2c(C(=O)NC[C@H](C)c3ccccc3)c(O)c(O)cc2c1O` (single isomer, unassigned; atropisomer) [listing 2 of 2 here], the Activity result with BP3 is “Dose-dependent effect”. In addition, the result with MEF [1], with M2182 [16] and in the series on M2182 [17] was Active.
Regarding `Cc1cc2c(C(=O)NC[C@H](C)c3ccccc3)c(O)c(O)cc2c(O)c1-c1c(C)cc2c(C(=O)NC[C@H](C)c3ccccc3)c(O)c(O)cc2c1O` [1,1',6,6',7,7'-HEXAHYDROXY-3,3'-DIMETHYL-N5-((R)-2-PHENYLPROPYL)-N5'-((R)-2-PHENYLPROPYL)-2,2'-BINAPHTHYL-5,5'-DICARBOXAMIDE (ATROPISOMERIC MIX)], the “inhibition (INH)” value in the series on Mus musculus [10] (42 mg/kg) is reported as “<=20%”. The Activity entry in the series with Mus musculus [12] (42 mg/kg) was “<=40%”; in the series on Mus musculus [5], “Non-toxic”. Moreover, the remaining at 40 min, 4 µM in series [18] amounted to 28%.
Consider `Cc1cc2c(C(=O)NC[C@@H](C)c3ccccc3)c(O)c(O)cc2c(O)c1-c1c(C)cc2c(C(=O)NC[C@@H](C)c3ccccc3)c(O)c(O)cc2c1O` [(S)-1',6,6',7,7'-HEXAHYDROXY-3,3'-DIMETHYL-N5-((S)-2-PHENYLPROPYL)-N5'-((S)-2-PHENYLPROPYL)-2,2'-BINAPHTHYL-5,5'-DICARBOXAMIDE (ATROPISOMERIC MIX)], for which, in series [18], the remaining at 40 min, 4 µM was 41%.
As usually defined, the IC50 is the concentration at which inhibition is half-maximal. As for `Cc1cc2c(C(C)C)c(O)c(O)c(C=O)c2c(O)c1-c1c(C)cc2c(C(C)C)c(O)c(O)c(C=O)c2c1O` [GOSSYPOL], the IC50 at Bcl-2-like protein 1 turned out to be 540 nM.
